From ChEMBL document CHEMBL1133983, “Antiprotozoal and cytotoxicity evaluation of sulfonamide and urea analogues of quinacrine” (Bioorg Med Chem Lett, 2001)
Converted amounts (≈) assume the structure as drawn.

Assays:
[1] = test system: Trypanosoma brucei; assay: Anti parasitic activity against Trypanosoma brucei; format: functional; details: read-out: ED50 (the source's name)
[2] = test system: KB; assay: Toxicity of the quinacrine derivatives was determined against the KB cell line in comparison to podophyllotoxin; format: functional; details: Homo sapiens, read-out: ED50 (the source's name)
[3] = test system: Leishmania donovani; assay: Anti parasitic activity against Leishmania donovani (cultured in murine macrophages); format: functional; details: for EC50: read-out: ED50 (the source's name)
[4] = test system: Plasmodium falciparum; assay: Antiparasitic activity for Plasmodium falciparum 3D7; format: functional; details: read-out: ED50 (the source's name)
In short: (§1)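 Growth of P. falciparum in human red blood cells was measured by [³H]-hypoxanthine incorporation over 48 h. 3D7 is the chloroquine-sensitive strain and K1 the chloroquine-resistant strain.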

[5] = test system: Trypanosoma cruzi; assay: Anti parasitic activity against Trypanosoma cruzi (cultured in murine macrophages); format: functional; details: read-out: ED50 (the source's name)
[6] = Ratio of Inhibitory activity against glutathione reductase and inhibitory activity against trypanothione reductase was determined
[7] = target: Trypanothione reductase (Trypanosoma cruzi, UniProt P28593); assay: Inhibitory concentration against trypanothione reductase was determined
Chain of Trypanothione reductase (P28593 whole entry): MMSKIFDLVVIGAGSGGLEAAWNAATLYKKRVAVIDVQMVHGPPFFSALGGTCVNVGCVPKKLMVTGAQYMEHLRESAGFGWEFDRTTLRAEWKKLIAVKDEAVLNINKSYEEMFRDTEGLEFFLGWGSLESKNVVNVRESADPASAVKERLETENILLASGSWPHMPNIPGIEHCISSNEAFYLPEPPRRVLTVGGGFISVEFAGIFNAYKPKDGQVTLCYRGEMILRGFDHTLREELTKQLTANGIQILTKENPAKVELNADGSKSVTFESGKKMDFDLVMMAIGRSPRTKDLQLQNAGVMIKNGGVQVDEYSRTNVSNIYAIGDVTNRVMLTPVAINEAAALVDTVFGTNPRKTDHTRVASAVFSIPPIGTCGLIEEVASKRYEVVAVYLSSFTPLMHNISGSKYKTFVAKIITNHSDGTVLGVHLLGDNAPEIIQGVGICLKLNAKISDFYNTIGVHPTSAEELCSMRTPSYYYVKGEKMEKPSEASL
In short: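 Recombinant T. cruzi trypanothione reductase (128 mU) was followed spectrophotometrically at 25 °C in 40 mM HEPES pH 7.5 with 1 mM EDTA and NADPH. Enzyme and NADPH were preincubated for 10 min at 25 °C, inhibitor was added at varying concentrations in DMSO (1% v/v final), and the reaction was started with Try[SH]2.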

[8] = target: T1, Glutathione reductase, mitochondrial (Homo sapiens, UniProt P00390); assay: Inhibitory concentration against human Glutathione reductase was determined
T1 sequence (P00390 whole entry): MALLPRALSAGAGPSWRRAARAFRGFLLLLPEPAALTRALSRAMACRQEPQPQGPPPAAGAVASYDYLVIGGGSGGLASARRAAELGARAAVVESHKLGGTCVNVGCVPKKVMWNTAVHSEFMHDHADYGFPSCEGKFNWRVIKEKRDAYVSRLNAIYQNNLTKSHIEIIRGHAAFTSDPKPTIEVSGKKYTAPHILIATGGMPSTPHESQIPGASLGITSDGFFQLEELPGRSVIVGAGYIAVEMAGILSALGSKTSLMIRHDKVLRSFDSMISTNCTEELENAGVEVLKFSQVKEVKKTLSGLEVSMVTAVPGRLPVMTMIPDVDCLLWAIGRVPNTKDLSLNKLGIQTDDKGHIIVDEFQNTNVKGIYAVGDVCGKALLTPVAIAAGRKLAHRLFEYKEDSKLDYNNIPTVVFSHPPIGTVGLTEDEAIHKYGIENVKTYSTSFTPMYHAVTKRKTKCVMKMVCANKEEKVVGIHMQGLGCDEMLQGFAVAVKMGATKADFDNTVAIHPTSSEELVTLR
In short: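 Human glutathione reductase purified from erythrocytes (42.3 mU) was run spectrophotometrically at 25 °C in 40 mM HEPES pH 7.5 with 1 mM EDTA and NADPH. It was preincubated with NADPH for 10 min, inhibitor was added at varying concentrations in DMSO (1% v/v final), and glutathione disulfide was then added.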

[9] = test system: Plasmodium falciparum; assay: Anti parasitic activity for Plasmodium falciparum K1; format: functional; details: read-out: ED50 (the source's name); in short: as §1
[10] = test system: Trypanosoma cruzi; assay: Anti parasitic activity against Trypanosoma cruzi; format: functional; details: read-out: ED50 (the source's name)
In short: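 In vitro test against intracellular amastigotes of T. cruzi grown in murine macrophages.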

**Q.** With `COc1ccc2nc3cc(Cl)ccc3c(NCCCCCCNC(=O)NCc3ccccc3)c2c1` as the molecule, how does the EC50 [1] read?
**A.** Its EC50 is 0.46 µg/mL (≈ 0.937 µM).

**Q.** What about the EC50 [2] of the same molecule?
**A.** Its EC50 is 4.3 µg/mL (≈ 8.76 µM).

**Q.** And the EC50 [3]?
**A.** Its EC50 is 5.8 µg/mL (≈ 11.8 µM).

**Q.** And the EC50 [4]?
**A.** Its EC50 is 0.14 µg/mL (≈ 0.285 µM).

**Q.** And the EC50 [5]?
**A.** The EC50 was 6.8 µg/mL (≈ 13.8 µM).

**Q.** What about the Selectivity [6] of the same molecule?
**A.** Its Selectivity is 1.5.

**Q.** What about the IC50 [7] of the same molecule?
**A.** Its IC50 is 11.4 µM.

**Q.** And the IC50 [8]?
**A.** Its IC50 is 17.1 µM.

**Q.** Which results are given for `COc1ccc2nc3cc(Cl)ccc3c(NCCCNC(=O)NCc3ccccc3)c2c1`?
**A.** EC50 [1]: 0.083 µg/mL (≈ 0.185 µM); EC50 [9]: 0.015 µg/mL (≈ 0.0334 µM); EC50 [2]: 0.7 µg/mL (≈ 1.56 µM); EC50 [3]: 1.9 µg/mL (≈ 4.23 µM); EC50 [4]: 0.0005 µg/mL (≈ 0.00111 µM); EC50 [5]: 22 µg/mL (≈ 49 µM); Selectivity [6]: 3.4; IC50 [7]: 13.1 µM; IC50 [8]: 44.7 µM

**Q.** With `CCN(CC)CCCC(C)Nc1ccnc2cc(Cl)ccc12` (stereo unspecified) [CHLOROQUINE] as the molecule, how does the EC50 [9] read?
**A.** Its EC50 is 0.15 µg/mL (≈ 0.469 µM).

**Q.** And the EC50 [4]?
**A.** The EC50 was 0.002 µg/mL (≈ 0.00625 µM).

**Q.** What does the source list for `CCN(CC)CCCC(C)Nc1c2ccc(Cl)cc2nc2ccc(OC)cc12` (stereo unspecified) [QUINACRINE]?
**A.** Selectivity [6]: > 7.5; IC50 [7]: 133 µM; IC50 [8]: > 1000 µM

**Q.** For `N=C(N)c1ccc(OCCCCCOc2ccc(C(=N)N)cc2)cc1` [PENTAMIDINE], which EC50 [1] is on record?
**A.** The EC50 was 0.0002 µg/mL (≈ 0.000587 µM).

**Q.** Which EC50 [10] does the source give for `c1ccc2[nH]cnc2c1` [BENZIMIDAZOLE] here?
**A.** Its EC50 is 12.4 µg/mL (≈ 105 µM).

**Q.** For `COc1ccc2nc3cc(Cl)ccc3c(NCCCCNC(=O)NCc3ccccc3)c2c1`, which EC50 [1] is on record?
**A.** The EC50 was 0.043 µg/mL (≈ 0.0929 µM).

**Q.** And the EC50 [2]?
**A.** Its EC50 is 0.8 µg/mL (≈ 1.73 µM).

**Q.** And the EC50 [3]?
**A.** The EC50 was 1.9 µg/mL (≈ 4.1 µM).

**Q.** And the EC50 [4]?
**A.** Its EC50 is 0.0013 µg/mL (≈ 0.00281 µM).

**Q.** What about the EC50 [5] of the same molecule?
**A.** The EC50 was under 1 µg/mL.

**Q.** And the Selectivity [6]?
**A.** The Selectivity was 3.6.

**Q.** And the IC50 [7]?
**A.** The IC50 was 15.5 µM.

**Q.** And the IC50 [8]?
**A.** The IC50 was 55.8 µM.

**Q.** For `COc1ccc2nc3cc(Cl)ccc3c(NCCNC(=O)NCc3ccccc3)c2c1`, which EC50 [1] is on record?
**A.** Its EC50 is 0.42 µg/mL (≈ 0.966 µM).

**Q.** What about the EC50 [2] of the same molecule?
**A.** Its EC50 is 4.1 µg/mL (≈ 9.43 µM).

**Q.** And the EC50 [3]?
**A.** The EC50 was 10.7 µg/mL (≈ 24.6 µM).

**Q.** And the EC50 [4]?
**A.** The EC50 was 0.069 µg/mL (≈ 0.159 µM).

**Q.** And the EC50 [5]?
**A.** Its EC50 is over 30 µg/mL.

**Q.** What about the Selectivity [6] of the same molecule?
**A.** The Selectivity was 1.4.

**Q.** What about the IC50 [7] of the same molecule?
**A.** The IC50 was 19.3 µM.

**Q.** What about the IC50 [8] of the same molecule?
**A.** The IC50 was 27.2 µM.

**Q.** For `COc1cc([C@@H]2c3cc4c(cc3[C@H](O)[C@H]3COC(=O)[C@H]23)OCO4)cc(OC)c1OC` [PODOFILOX], which EC50 [2] is on record?
**A.** Its EC50 is 0.008 µg/mL (≈ 0.0193 µM).

**Q.** Which results are given for `COc1ccc2nc3cc(Cl)ccc3c(NCCCCNS(=O)(=O)c3ccc4ccccc4c3)c2c1`?
**A.** EC50 [1]: 0.12 µg/mL (≈ 0.231 µM); EC50 [2]: 0.4 µg/mL (≈ 0.769 µM); EC50 [3]: 3.3 µg/mL (≈ 6.35 µM); EC50 [4]: 0.033 µg/mL (≈ 0.0635 µM); EC50 [5]: > 30 µg/mL; Selectivity [6]: 2.8; IC50 [7]: 5 µM; IC50 [8]: 13.9 µM

**Q.** With `COc1ccc2nc3cc(Cl)ccc3c(NCCCNS(=O)(=O)c3ccc4ccccc4c3)c2c1` as the molecule, how does the EC50 [1] read?
**A.** Its EC50 is 0.078 µg/mL (≈ 0.154 µM).

**Q.** And the EC50 [2]?
**A.** The EC50 was 0.4 µg/mL (≈ 0.79 µM).

**Q.** And the EC50 [3]?
**A.** The EC50 was 1.9 µg/mL (≈ 3.75 µM).

**Q.** What about the EC50 [4] of the same molecule?
**A.** Its EC50 is 0.01 µg/mL (≈ 0.0198 µM).

**Q.** What about the EC50 [5] of the same molecule?
**A.** The EC50 was 23.9 µg/mL (≈ 47.2 µM).

**Q.** What about the Selectivity [6] of the same molecule?
**A.** Its Selectivity is 8.2.

**Q.** What about the IC50 [7] of the same molecule?
**A.** The IC50 was 3.3 µM.

**Q.** And the IC50 [8]?
**A.** The IC50 was 27.2 µM.

**Q.** For Pentostam, which ED50 [3] is on record?
**A.** The ED50 was 8.9 µg/mL.

**Q.** What does the source list for `COc1ccc2nc3cc(Cl)ccc3c(NCCNS(=O)(=O)c3ccc4ccccc4c3)c2c1`?
**A.** EC50 [1]: 0.47 µg/mL (≈ 0.955 µM); EC50 [2]: 2.7 µg/mL (≈ 5.49 µM); EC50 [3]: 5.8 µg/mL (≈ 11.8 µM); EC50 [4]: 0.025 µg/mL (≈ 0.0508 µM); EC50 [5]: > 30 µg/mL; Selectivity [6]: 1.7; IC50 [7]: 5.9 µM; IC50 [8]: 9.9 µM
